In assay [1] the test system is BMDC. Nature of the assay: Inhibition of Escherichia coli K1 infection-induced immune response in C57BL/6 mouse BMDC assessed as reduction in IL-12p70 secretion at 25 uM pretreated for 60 to 120 mins followed by Escherichia coli K1 infection for 6 hrs by ELISA. The class given is functional, cell-based. The method in brief: (§1)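 BMDCs from C57BL/6 mice were given 25 μM compound and E. coli K1, […]. Timing was: compound 30 min before a 6 h infection; cotreatment for 6 h; or compound for 30–120 min with 6 h infection. Supernatant cytokines (TNF-α, IL-6, IL-10, IL-12p70) were measured by ELISA. At least three experiments in triplicate.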

Assay [2] deals with BMDC. Nature of the assay: Inhibition of Escherichia coli DH5alpha infection-induced immune response in C57BL/6 mouse BMDC assessed as reduction in IL-6 secretion at 25 uM pretreated for 60 to 120 mins followed by Escherichia coli DH5alpha infection for 6 hrs by ELISA. The class given is functional, cell-based. The method in brief:
(§2)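 C57BL/6 BMDCs received 25 μM compound and E. coli DH5α, 3 × 10^6 CFU·mL−1. Schedules were: compound 30 min before a 6 h infection; co-addition for 6 h; or compound for 30, 60, 90 or 120 min plus 6 h infection. Supernatant TNF-α, IL-6, IL-10 and IL-12p70 were measured by ELISA. At least three experiments in triplicate.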
Background: ELISA stands for enzyme-linked immunosorbent assay.

Assay [3] relates to Mus musculus. Nature of the assay: Antiinflammatory activity in Balb/c mouse model of LPS-induced endotoxemia assessed as increase in survival rate at 1 mg/kg, ip pretreated for 1 hr followed by LPS-challenge measured over 72 hrs relative to control. Format: functional. The method in brief:
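Female-unspecified BALB/c mice given compound i.p. 1 h before i.p. LPS (20 mg·kg−1); survival followed over 72 h.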

For assay [4], the system named is Mus musculus. Nature of the assay: Antiseptic activity in Balb/c mouse model of Escherichia coli K1 infection-induced sepsis assessed as reduction in serum ALT level at 1 mg/kg, ip pretreated for 1 hr followed by Escherichia coli K1 infection measured after 2 hrs by ELISA. The class given is functional, organism-based.
The test system of assay [5] is Mus musculus. As to the kind of experiment: Antiinflammatory activity in Balb/c mouse model of LPS-induced endotoxemia assessed as increase in IL10 producing monocyte/macrophage in splenocyte at 1 mg/kg, ip pretreated for 1 hr followed by LPS-challenge measured after 12 hrs by flow cytometric analysis. Format: functional, organism-based. A general note: Flow cytometry measures light scatter and fluorescence of single cells or particles in a stream.

Assay [6] concerns Mus musculus. As to the kind of experiment: Antiinflammatory activity in Balb/c mouse model of LPS-induced endotoxemia assessed as reduction in serum IL6 level at 1 mg/kg, ip pretreated for 1 hr followed by LPS-challenge measured after 2 hrs by ELISA. Format: functional, organism-based. The method in brief:
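BALB/c mice were dosed with 1 mg·kg−1 i.p. 1 h before LPS 10 mg·kg−1 i.p. Serum was taken 2 h later, and TNF-α, IL-6 and IL-10 were measured by sandwich ELISA. Means ± SEM.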

The test system of assay [7] is BMDC. Nature of the assay: Inhibition of LPS-induced immune response in C57BL/6 mouse BMDC assessed as reduction in IL-12p70 secretion at 25 uM treated 6 hrs post LPS-challenge measured after 30 mins by ELISA. The class given is functional, cell-based. The method in brief:
(§3)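 Bone marrow DCs from 6-week-old female C57BL/6 mice, RBC-lysed, cultured in RPMI-1640/10% FBS with 10 ng/mL rmGM-CSF, 37 °C, 5% CO2. Cells given LPS 50 ng/mL for 6 h, then 25 μM compound added for 30, 60, 90 or 120 min. Supernatant TNF-α, IL-6, IL-10, IL-12p70 measured by sandwich ELISA. Mean ± SEM, compared with LPS-only DCs.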

Assay [8] deals with Mitogen-activated protein kinase 8 (Homo sapiens) (UniProt P45983). Nature of the assay: Binding affinity to human C-terminal His6-tagged JNK1alpha1 (1 to 364 residues) expressed in Escherichia coli by tryptophan fluorescence quenching assay. The method in brief: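 C-terminally His6-tagged human JNK1 (10 μM) was titrated with compound (0–100 μM; final protein:inhibitor 1:10) in 50 mM sodium phosphate, 100 mM NaCl, pH 8.0, at 25 °C. Tryptophan emission was recorded at 290–600 nm with excitation at 290 nm.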
Chain of Mitogen-activated protein kinase 8 (Homo sapiens) (P45983 whole entry, the tested form may be a part): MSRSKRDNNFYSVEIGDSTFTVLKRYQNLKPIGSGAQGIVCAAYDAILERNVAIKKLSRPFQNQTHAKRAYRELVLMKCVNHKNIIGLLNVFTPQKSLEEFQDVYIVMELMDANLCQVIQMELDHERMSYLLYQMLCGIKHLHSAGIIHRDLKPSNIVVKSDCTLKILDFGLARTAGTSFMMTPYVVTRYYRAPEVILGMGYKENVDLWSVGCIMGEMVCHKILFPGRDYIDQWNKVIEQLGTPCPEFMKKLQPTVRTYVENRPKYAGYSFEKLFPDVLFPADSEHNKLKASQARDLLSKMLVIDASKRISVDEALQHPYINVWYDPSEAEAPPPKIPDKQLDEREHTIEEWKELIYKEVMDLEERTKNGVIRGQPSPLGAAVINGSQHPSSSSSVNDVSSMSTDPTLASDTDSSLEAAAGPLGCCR

The subject of assay [9] is Mus musculus. Nature of the assay: Antiseptic activity in Balb/c mouse model of Escherichia coli K1 infection-induced sepsis assessed as reduction in serum TNFalpha level at 1 mg/kg, ip pretreated for 1 hr followed by Escherichia coli K1 infection measured after 2 hrs by ELISA. The class given is functional, organism-based. The method in brief: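 BALB/c mice received 1 mg·kg−1 i.p. 1 h before i.p. E. coli K1 RS218, 1 × 10^6 CFU per mouse. Serum was collected at 2 h, and TNF-α, IL-6 and IL-10 were quantified by sandwich ELISA. Means ± SEM.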

The subject of assay [10] is BMDC. Nature of the assay: Inhibition of LPS-induced immune response in C57BL/6 mouse BMDC assessed as increase in IL10 secretion up to 25 uM pretreated for 30 mins followed by LPS-challenge measured after 6 hrs by ELISA. The class given is functional, cell-based. The method in brief: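 Mouse BMDCs (female C57BL/6 bone marrow, GM-CSF-derived, ≥90% CD11c+ on day 7) pretreated 30 min with graded compound concentrations, then stimulated with LPS 50 ng/mL for 6 h. Supernatant TNF-α, IL-6, IL-10 and IL-12p70 quantified by sandwich ELISA. Mean ± SEM vs LPS-only cells; experiments repeated at least three times.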

For assay [11], the system named is BMDC. As to the kind of experiment: Increase in microRNA146a expression in LPS-induced C57BL/6 mouse BMDC at 25 uM pretreated for 30 mins followed by LPS-challenge measured after 6 hrs by qRT-PCR analysis. Format: functional, cell-based. The method in brief: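 Total RNA was extracted from BMDCs with TRIzol and reverse transcribed. miR-146a, miR-155 and miR-187 were quantified by real-time qPCR with gene-specific primers.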

Assay [12] deals with BMDC. Nature of the assay: Inhibition of Escherichia coli DH5alpha infection-induced immune response in C57BL/6 mouse BMDC assessed as increase in IL10 secretion at 25 uM pretreated for 60 to 120 mins followed by Escherichia coli DH5alpha infection for 6 hrs by ELISA. The class given is functional, cell-based. The method in brief: as §2
For assay [13], the system named is BMDC. Nature of the assay: Inhibition of Escherichia coli K1 infection-induced immune response in C57BL/6 mouse BMDC assessed as reduction in TNFalpha secretion at 25 uM pretreated for 30 mins followed by Escherichia coli K1 infection for 6 hrs by ELISA. The class given is functional, cell-based. The method in brief: as §1
For assay [14], the system named is Mus musculus. Nature of the assay: Antiseptic activity in Balb/c mouse model of Escherichia coli K1 infection-induced sepsis assessed as increase in survival rate at 1 mg/kg, ip pretreated for 1 hr followed by Escherichia coli K1 infection measured up to 20 hrs relative to control. The class given is functional.
The test system of assay [15] is Mus musculus. Nature of the assay: Antiinflammatory activity in Balb/c mouse model of LPS-induced endotoxemia assessed as increase in IL10 producing Tr1 population in splenocyte at 1 mg/kg, ip pretreated for 1 hr followed by LPS-challenge measured after 12 hrs by flow cytometric analysis. The class given is functional, organism-based.
For assay [16], the system named is BMDC. As to the kind of experiment: Inhibition of LPS-induced immune response in C57BL/6 mouse BMDC assessed as reduction in IL-12p70 secretion at 25 uM treated 6 hrs post LPS-challenge measured after 60 to 120 mins by ELISA. Format: functional, cell-based. The method in brief:
as §3

Assay [17] relates to BMDC. Nature of the assay: Inhibition of Escherichia coli K1 infection-induced immune response in C57BL/6 mouse BMDC assessed as reduction in IL-12p70 secretion at 25 uM pretreated for 30 mins followed by Escherichia coli K1 infection for 6 hrs by ELISA. The class given is functional, cell-based. The method in brief: as §1

The values below come from ChEMBL document CHEMBL4145607, “Tamarixetin Exhibits Anti-inflammatory Activity and Prevents Bacterial Sepsis by Increasing IL-10 Production” (J Nat Prod, 2018).

The structures appear in SMILES notation. The source made the active and inactive calls. The calls are words filed in the database; no cut-off is given here.

With `COc1ccc(-c2oc3cc(O)cc(O)c3c(=O)c2O)cc1O` [TAMARIXETIN], the inhibition entry with BMDC [1], in the assay with BMDC [2], in the assay with BMDC [12] and in the assay on BMDC [16] was “inactive” in each case. The results for the Activity in the assay with Mus musculus [3] and with Mus musculus [14] were 80% and 60%, respectively. Besides, the result in the assay on Mus musculus [4], in the assay on Mus musculus [5], in the assay with Mus musculus [6], in the assay on Mus musculus [9], in the assay with BMDC [11] and in the assay with Mus musculus [15] was Active. The inhibition result in the assay on BMDC [7], with BMDC [10], in the assay on BMDC [13] and with BMDC [17] was “Active” throughout. In assay [8], this compound returned a K of 4.9 ×10⁵ /M.
